Measurements: ChEMBL document CHEMBL3992522, “Antileishmanial Activity of Pyrazolopyridine Derivatives and Their Potential as an Adjunct Therapy with Miltefosine” (J Med Chem, 2017)
Active and inactive are the calls of the source. No cut-off for these calls is given here.

Tests used:
Mus musculus [1] = experiment: Increase in iNOS-mediated NO generation in Balb/c mouse splenocytes infected with Leishmania donovani amastigote forms at 25 mg/kg, ip cotreated with 5 mg/kg, po miltefosine for 5 consecutive days measured on day 4 post last treatment followed by soluble Leishmania donovani promastigote antigen-stimulation for 72 hrs by Griess assay relative to control; assay type: functional
Procedure, shortened: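 Splenocytes from treated infected BALB/c mice (5-day regimen, i.p. test compound, oral miltefosine; n = 5) isolated day 4 and day 7 post-treatment. Cultured in phenol red-free RPMI 1640 with 5 μg/mL SLA for 72 h at 37 °C, 5% CO2. Supernatant nitrite measured by Griess assay at 540 nm against a sodium nitrite standard curve.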

Mus musculus [2] = experiment: Increase in IFN-gamma level in Balb/c mouse splenocytes infected with Leishmania donovani amastigote forms at 25 mg/kg, ip co-treated with 5 mg/kg, po miltefosine administered for 5 consecutive days measured on day 4 post last treatment by sandwich ELISA relative to control; assay type: functional
Procedure, shortened: (§1)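 Splenocytes (2×10^6) from treated infected BALB/c mice taken on day 4 or 7 post-treatment. Cultured in phenol-red-free RPMI 1640 with 5 μg/mL soluble L. donovani antigen for 72 h at 37 °C, 5% CO2. Supernatant cytokines measured by sandwich ELISA against a standard curve. Mean ± SD, n = 5 mice per group, three independent experiments.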

[3] = Apparent volume of distribution in Swiss mouse at 50 mg/kg, po by LC-MS/MS analysis; assay type: ADME, organism-based; settings: in vivo
Leishmania donovani [4] = experiment: Antileishmanial activity against Leishmania donovani amastigote forms infected in Balb/c mouse assessed as inhibition of parasitic burden in liver at 100 mg/kg, ip administered for 5 consecutive days measured on day 7 post last treatment by Giemsa staining based assay relative to control; assay type: functional; settings: 168 h
Leishmania donovani [5] = experiment: Antileishmanial activity against Leishmania donovani amastigote forms infected in Balb/c mouse assessed as inhibition of parasitic burden in spleen at 100 mg/kg, ip administered for 5 consecutive days measured on day 7 post last treatment by Giemsa staining based assay relative to control; assay type: functional; settings: 168 h
Leishmania donovani [6] = experiment: Induction of apoptosis in Leishmania donovani MHOM/IN/80/DD8 promastigote forms assessed as early apoptotic cells at 50 uM after 48 hrs by Annexin V-FITC/propidium iodide staining based flow cytometry (reference value: 7.41%); assay type: functional
Leishmania donovani [7] = experiment: Antileishmanial activity against Leishmania donovani MHOM/IN/80/DD8 amastigote forms harboring luciferase gene infected in mouse J774 cells at 50 uM after 72 hrs by Steady-Glo reagent based luminescence assay relative to control; assay type: functional; settings: MHOM/IN/80/DD8, J774, 72 h, read-out: GI
Procedure, shortened: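 Stationary-phase luciferase-expressing Dd8 promastigotes infected into J774 macrophages (4×10^4/mL seeded, 24 h, 37 °C, 5% CO2) at 1:8 macrophage:parasite for 24 h. Non-internalised parasites washed off. Compounds added at 50 and 25 µM in RPMI/10% FBS for 72 h. Lysis with Steady-Glo luciferin reagent plus PBS, luminescence read. Inhibition relative to untreated infected controls.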

Mus musculus [8] = experiment: Increase in IL-12 level in Balb/c mouse splenocytes infected with Leishmania donovani amastigote forms at 25 mg/kg, ip co-treated with 5 mg/kg, po miltefosine administered for 5 consecutive days measured on day 7 post last treatment by sandwich ELISA relative to control; assay type: functional; procedure, shortened: as §1
Leishmania donovani [9] = experiment: Induction of apoptosis in Leishmania donovani MHOM/IN/80/DD8 promastigote forms assessed as DNA fragmentation at 50 uM after 48 hrs by propidium iodide staining based TUNEL assay; assay type: functional
Procedure, shortened: (§2)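 DNA fragmentation detected by TUNEL under fluorescence and phase-contrast microscopy, with counts of TUNEL-positive cells; three independent experiments.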

[10] = Tmax in Swiss mouse at 50 mg/kg, po by LC-MS/MS analysis; assay type: ADME, organism-based; settings: in vivo
Leishmania donovani [11] = experiment: Antileishmanial activity against Leishmania donovani amastigote forms infected in Balb/c mouse assessed as inhibition of parasitic burden in liver at 25 mg/kg, ip co-treated with 5 mg/kg, po miltefosine administered for 5 consecutive days measured on day 4 and 7 post last treatment by Giemsa staining based assay relative to control; assay type: functional
Procedure, shortened: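 Combination study with seven groups of 5 infected BALB/c mice, including vehicle (8% DMSO i.p.), infected untreated and miltefosine-alone groups. Treatment daily for 5 days, test compound i.p. and miltefosine orally. Mice killed on days 4 and 7 post-treatment; liver and spleen parasite load counted on Giemsa-stained stamp smears and expressed as LDU relative to infected untreated mice. Mean ± SD, n = 5, three independent experiments.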

Leishmania donovani [12] = experiment: Induction of mitochondrial membrane potential loss in Leishmania donovani MHOM/IN/80/DD8 promastigote forms at 50 uM after 6 hrs by JC-1 staining based flow cytometry (reference value: 5.02%); assay type: functional
Mus musculus [13] = experiment: Increase in IFN-gamma level in Balb/c mouse splenocytes infected with Leishmania donovani amastigote forms at 25 mg/kg, ip co-treated with 5 mg/kg, po miltefosine administered for 5 consecutive days measured on day 7 post last treatment by sandwich ELISA relative to control; assay type: functional; procedure, shortened: as §1
[14] = Cytotoxicity against mouse J774 cells assessed as reduction in cell viability after 72 hrs by MTT assay; assay type: cell-based
Procedure, shortened: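 Vero and J774 cells seeded at 1×10^5 per well for 24 h, then exposed 72 h to seven two-fold dilutions from 500 to 7.81 μM. MTT solution (5 mg/mL stock) added for 2 h at 37 °C, formazan dissolved in DMSO and read at 540 nm. CC50 derived by the Huber and Koella method.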

Leishmania donovani [15] = experiment: Antileishmanial activity against Leishmania donovani MHOM/IN/80/DD8 promastigote forms harboring luciferase gene at 50 uM after 72 hrs by Steady-Glo reagent based luminescence assay relative to control; assay type: functional; settings: MHOM/IN/80/DD8, 72 h, read-out: GI
Procedure, shortened: (§3)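 Exponential-phase Dd8-Luc promastigotes at 1×10^6/mL in M199 with 10% FBS, 24 °C, given 50 and 25 µM for 72 h. Vehicle 0.1% DMSO. Steady-Glo added 1:1, luminescence (RLU) read. IC50 from four-parameter Hill regression, derived only where inhibition exceeded 90%. Means of at least three independent experiments.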

Leishmania donovani [16] = experiment: Induction of apoptosis in Leishmania donovani MHOM/IN/80/DD8 promastigote forms assessed as DNA fragmentation at IC50 after 48 hrs by propidium iodide staining based TUNEL assay; assay type: functional; procedure, shortened: as §2
[17] = Elimination rate constant in Swiss mouse at 50 mg/kg, po by LC-MS/MS analysis; assay type: ADME, organism-based; settings: in vivo
[18] = Half life in Swiss mouse at 50 mg/kg, po by LC-MS/MS analysis; assay type: ADME, organism-based; settings: in vivo
Leishmania donovani [19] = experiment: Antileishmanial activity against Leishmania donovani amastigote forms infected in Balb/c mouse assessed as inhibition of parasitic burden in liver at 50 mg/kg, ip administered for 5 consecutive days measured up to 7 weeks post treatment by Giemsa staining based assay; assay type: functional, organism-based
Leishmania donovani [20] = experiment: Induction of mitochondrial membrane potential loss in Leishmania donovani MHOM/IN/80/DD8 promastigote forms at 50 uM after 48 hrs by JC-1 staining based flow cytometry (reference value: 5.02%); assay type: functional
Leishmania donovani [21] = experiment: Antileishmanial activity against Leishmania donovani MHOM/IN/80/DD8 promastigote forms harboring luciferase gene at 25 uM after 72 hrs by Steady-Glo reagent based luminescence assay relative to control; assay type: functional; settings: MHOM/IN/80/DD8, 72 h, read-out: GI; procedure, shortened: as §3

## COc1ccc(C2C3=C(CCC3=O)Nc3c2c(-c2c[nH]c4ccccc24)nn3-c2ccc(Cl)c(Cl)c2)cc1OC (stereo unspecified)
Mus musculus [1]
  fold change (FC): 5.6
Mus musculus [2]
  fold change (FC): 9.1
[3]
  Vd/F: 19.6 L/kg
Leishmania donovani [4]
  inhibition in vivo at 100 mg/kg: 92.7%
Leishmania donovani [5]
  inhibition in vivo at 100 mg/kg: 90%
Leishmania donovani [6]
  Activity: 11.6%
Leishmania donovani [7]
  inhibition of growth at 50 µM: 97.3%
Mus musculus [8]
  fold change (FC): 11.3
Leishmania donovani [9]
  Activity: Active
[10]
  Tmax: 1.75 h
Leishmania donovani [11]
  inhibition (INH): >92%
Leishmania donovani [12]
  Activity: 15.2%
Mus musculus [13]
  fold change (FC): 8.5
[14]
  CC50 at 72 h: 409 µM
Leishmania donovani [15]
  inhibition of growth at 50 µM: 93.3%
Leishmania donovani [16]
  Activity: Active
[17]
  k el: 3.89e-05 s⁻¹
[18]
  half-life: 4.81 h
Leishmania donovani [19]
  inhibition: Active
Leishmania donovani [20]
  Activity: 44.9%
Leishmania donovani [21]
  inhibition of growth at 25 µM: 91.7%
